In ChEMBL document CHEMBL1128486, “Farnesyl diphosphate-based inhibitors of Ras farnesyl protein transferase” (J Med Chem, 1995):
pIC50: −log10 of the molar value.

Columns and labels:
Details in all cases: read-out: I50
[1] = molecular target: Protein farnesyltransferase (Sus scrofa); experiment: Inhibition of pig brain farnesyl transferase
[2] = molecular target: Protein farnesyltransferase (Sus scrofa); experiment: Inhibition of pig brain farnesyl transferase; remark: listed apart in the source
Mevalonate kinase = Mevalonate kinase (Rattus norvegicus, UniProt P17256); experiment: Inhibition of mevalonate kinase
Procedure, shortened: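 Mevalonate kinase was purified to homogeneity from rat liver and used for inhibition measurement.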

Squalene synthase = molecular target: T1, Squalene synthase (Rattus norvegicus, UniProt Q02769); experiment: Inhibition of squalene synthase
T1 sequence (Q02769 whole entry): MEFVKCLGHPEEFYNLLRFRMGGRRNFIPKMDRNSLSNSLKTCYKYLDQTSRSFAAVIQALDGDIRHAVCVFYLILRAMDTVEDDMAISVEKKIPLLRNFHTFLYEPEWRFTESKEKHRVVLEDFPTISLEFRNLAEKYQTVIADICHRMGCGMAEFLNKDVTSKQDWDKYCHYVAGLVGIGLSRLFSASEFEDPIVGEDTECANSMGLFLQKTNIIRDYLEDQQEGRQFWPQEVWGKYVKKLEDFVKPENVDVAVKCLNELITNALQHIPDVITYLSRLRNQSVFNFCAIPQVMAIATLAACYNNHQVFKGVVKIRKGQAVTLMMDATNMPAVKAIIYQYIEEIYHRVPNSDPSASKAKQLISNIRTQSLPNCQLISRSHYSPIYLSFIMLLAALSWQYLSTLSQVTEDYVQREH
Procedure, shortened: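 Squalene synthetase was prepared from rat liver microsomes and used for I50 determination.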

[3] = molecular target: Protein farnesyltransferase (Sus scrofa); experiment: Inhibition of pig brain farnesyl transferase; remark: listed apart in the source

Mevalonate kinase, sequence (P17256 whole entry): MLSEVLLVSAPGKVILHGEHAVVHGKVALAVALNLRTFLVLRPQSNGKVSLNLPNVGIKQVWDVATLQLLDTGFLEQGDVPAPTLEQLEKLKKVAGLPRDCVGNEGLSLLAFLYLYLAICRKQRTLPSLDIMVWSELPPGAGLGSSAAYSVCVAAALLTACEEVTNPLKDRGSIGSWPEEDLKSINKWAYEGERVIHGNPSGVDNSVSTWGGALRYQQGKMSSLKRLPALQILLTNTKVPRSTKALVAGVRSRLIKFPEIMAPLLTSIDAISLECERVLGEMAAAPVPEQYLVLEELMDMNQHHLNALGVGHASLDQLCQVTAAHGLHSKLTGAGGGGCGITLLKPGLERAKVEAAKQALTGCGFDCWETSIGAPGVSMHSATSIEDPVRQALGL

Row | pIC50 [1] | further results | SMILES
1 | 4.52 |  | CC(C)=CCC/C(C)=C/CC/C(C)=C/C(=O)N[C@H](CCC(=O)O)C(=O)O
2 | 6.30 |  | CC(C)=CCC/C(C)=C/CC/C(C)=C/C(=O)N[C@H](CP(=O)(O)O)C(=O)O
3 |  | pIC50 [2]: 5.34 | CC(C)=CCC/C(C)=C/CC/C(C)=C/CNC(=O)CCP(=O)(O)O
4 |  | pIC50 [2]: 4.38 | CC(C)=CCC/C(C)=C/CC/C(C)=C/CNC(=O)CP(=O)(O)O
5 | 6.28 |  | CC(C)=CCC/C(C)=C/CC/C(C)=C/CN(C)C(=O)C(CP(=O)(O)O)C(=O)O (centres undefined)
6 |  | pIC50 (Mevalonate kinase): < 3.70; pIC50 (Squalene synthase): 3.29; pIC50 [3]: 7.12 | CC(C)=CCC/C(C)=C/CC/C(C)=C/CNC(=O)C(CP(=O)(O)O)C(=O)O (centres undefined)
7 | 4.90 |  | CC(C)=CCC/C(C)=C/CC/C(C)=C/C(=O)N[C@@H](CC(=O)O)C(=O)O
8 |  | pIC50 [2]: 3.94 | CC(C)=CCC/C(C)=C/CC/C(C)=C/CNC(=O)CC(=O)O
9 | 4.75 |  | CC(C)=CCC/C(C)=C/CC/C(C)=C/CCNC(=O)C(CP(=O)(O)O)C(=O)O (centres undefined)
10 | 3.66 |  | CC(C)=CCC/C(C)=C/CC/C(C)=C/CNC(=O)CCC(=O)O
11 | 4.94 |  | CC(C)=CCC/C(C)=C/CC/C(C)=C/C(=O)N[C@@H](CCC(=O)O)C(=O)O
12 | 7.30 |  | CC(C)=CCC/C(C)=C/CC/C(C)=C/CC(=O)N[C@H](CP(=O)(O)O)C(=O)O
13 | 6.60 |  | CC(C)=CCC/C(C)=C/CC/C(C)=C/C(=O)N[C@@H](CP(=O)(O)O)C(=O)O
14 | 4.60 |  | CC(C)=CCC/C(C)=C/CC/C(C)=C/C(=O)N[C@H](CC(=O)O)C(=O)O
15 | 5.77 |  | CC(C)=CCC/C(C)=C/CC/C(C)=C/CC(=O)N[C@@H](CP(=O)(O)O)C(=O)O
16 | 4.26 |  | CC(C)=CCC/C(C)=C/CCC(C)(C)CCNC(=O)C(CP(=O)(O)O)C(=O)O (centres undefined)
17 | 5.05 |  | CCCCCCCCCCCCNC(=O)C(CP(=O)(O)O)C(=O)O (centres undefined)
